High-throughput results (PubChem)
ROMK mod = modulates human ROMK potassium channel activity; P48048; Tet-inducible ROMK, thallium flux fluorescence; actives lie on both sides; B-score at 10 µM; hit rate 2% among 130,000; AID 1918;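 active = signal ratio slope over the read window, or its plate-corrected B-score, at least 3 SD from the plate mean, either direction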;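 also: B-score of the F/F0 ratio slope over 7 to 12 s after thallium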
Target sequence (P48048 whole entry, looked up): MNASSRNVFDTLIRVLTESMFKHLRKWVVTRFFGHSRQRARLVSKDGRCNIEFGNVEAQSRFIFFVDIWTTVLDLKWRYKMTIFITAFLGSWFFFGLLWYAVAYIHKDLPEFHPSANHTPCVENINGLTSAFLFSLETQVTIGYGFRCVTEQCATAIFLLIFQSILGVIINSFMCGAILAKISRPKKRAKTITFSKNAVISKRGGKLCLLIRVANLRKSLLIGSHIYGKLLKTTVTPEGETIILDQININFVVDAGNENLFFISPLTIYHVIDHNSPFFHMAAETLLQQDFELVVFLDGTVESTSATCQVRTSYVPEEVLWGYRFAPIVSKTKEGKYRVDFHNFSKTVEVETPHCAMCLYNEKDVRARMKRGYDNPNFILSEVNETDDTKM
Biofilm kill mix = mixtures killing C. albicans biofilm. C. albicans biofilm persisters + clotrimazole, fluorescence viability; primary screen in compound mixtures of four per well. inhibition, % at 7.6 µM. hit rate 0.02% among 120,000. AID 1242;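 active = inhibition above 30.3% in the primary screen of four-compound pools, then above 30% when the compound was retested; inconclusive = passed the primary limit but could not be retested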;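 also: compounds exposed to preformed 24 h biofilms for 48 h; 0% = untreated biofilm control and 100% = clotrimazole plus chlorhexidine kill blank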
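System: C. albicans CAF4-2 wild-type biofilms; Medium: RPMI/MOPS medium, pH 7.0; Reagent: Clotrimazole, 50 µg/mL; Times: biofilm formation 24 h, compound exposure 48 h, 37 °C; Detection: 2-h Alamar Blue fluorescence, 535/590 nm excitation/emission; Evaluation: percent inhibition of biofilm viability.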
ROMK retest = human ROMK channel modulation, retest confirmation; shares compounds with ROMK mod; ROMK thallium flux, fluorescence ratio; stronger effect = lower value; normalized thallium flux (F/F0 slope) at 10 µM; hit rate 54% among 3,000; AID 1917;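 active = Flux at 10 µM at least 3 SD below or above vehicle control mean in one or both replicates; inconclusive = no clear call, values can overlap the other calls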
* = called active by the depositor; ? = inconclusive; / = no result shown. This is one part of a sample in which hits are shown more often than they occur.

SMILES | ROMK mod | Biofilm kill mix | ROMK retest
Nc1ccn(-c2ccc(Cl)cc2)c(=O)c1 | 0.4 | / | /
Cc1ccccc1N=Nc1c(C)[nH]n(-c2ccccc2)c1=O | 0.44 | 20 | /
CCCCN(CC)c1nc(N)c(C#N)c(CC#N)c1C#N | -3.1* | / | 0.055*
CCOC(=O)N1CCN(CC(=O)N2CCC(C(N)=O)CC2)CC1 | 0.079 | 2 | /
Cc1ccccc1-n1c(=O)c2ccccc2n2nnnc12 | 0.67 | / | /
CC(C)N1CCN(Cc2ccccc2-c2ccco2)CC1CCO (stereo unspecified) | -0.57 | 5 | /
COc1ccc(C(=O)Cn2nnc(-c3ccccc3NC(=O)C(F)(F)F)n2)cc1 | 2* | / | 0.073
CC(=O)Nc1sc(N/N=C/c2ccccc2)nc1-c1ccc(C)cc1 | / | 27 | 0.072
c1ccc(-c2noc(-c3cccnc3)n2)nc1 | -0.011 | / | /
Cc1oc2c(c1C(=O)O)C(=O)c1ccccc1C2=O | -0.017 | 4 | /
CCOC1=C/C(=C/c2c(N)n3nc(-c4ccccc4)sc3nc2=O)C=CC1=O | -3.5* | 9 | 0.044*
c1ccc(-c2ccc(-c3[nH]ncc3CN3CCC(N4CCSCC4)CC3)cc2)cc1 | 0.044 | 22 | /
COCCCNC(=O)c1ccc2c(c1)CCN2S(C)(=O)=O | 0.55 | / | /
CC(C)Cn1c2c(c(=O)[nH]c1=O)C(C(F)(F)F)(C(F)(F)F)N=C(CCC1CCCCC1)N2 | -0.18 | 8 | /
CN(C)CCn1c(=N)n(CC(O)c2ccc(Cl)c(Cl)c2)c2ccccc21 (stereo unspecified) | -0.9 | 19 | /
CC(C)NC(=O)[C@H](CSCc1ccccc1)N1Cc2ccccc2C1=O | -0.13 | 8 | /
CCCCOC(=O)c1cc(=O)[nH]c2ccc(C)cc12 | -0.31 | 20 | /
CCCCCCCN1N=C(C)C(C(=O)c2ccccc2)C1=O (stereo unspecified) | 0.95 | / | /
O=c1c2ccccc2nc(/C=C/c2ccc([N+](=O)[O-])cc2)n1CCCO | -0.88 | 9 | /
CCCCOc1ccc(S(=O)(=O)NCc2csc(C)n2)cc1 | -2.3* | / | 0.067*
COc1ccc(C(C[N+](=O)[O-])c2c(-c3ccccc3)cc3ccccn23)cc1OC (stereo unspecified) | -3.7* | / | 0.064*
O=C(c1cc2c(s1)CCCC2)N1CCN(C(=O)C2CCCO2)CC1 (stereo unspecified) | 0.55 | / | /
CCOC(=O)C(C)CC(C)C(=O)N1CCOCCN(C(=O)C(C)CC(C)C(=O)OCC)CCOCC1 (stereo unspecified) | / | / | 0.091
COc1ccc(N2C(=O)[C@@H]3[C@H](C2=O)[C@H](C(C)=O)N2c4ccccc4C=C[C@@H]32)cc1 | / | 18 | /
CCOC(=O)c1sc(=NC(=O)c2cc(OC)c(OC)c(OC)c2)n(C)c1C | -0.054 | / | /
SMILES | ROMK mod | Biofilm kill mix | ROMK retest
C=CCn1c(COc2ccc(Cl)cc2)nnc1SCc1ccc(C#N)cc1 | / | / | ?
c1ccc(Sc2cccc3ccccc23)c(CNC2=NCCN2)c1 | -3.1* | 14 | 0.058*
COc1cc(-c2cc(C(F)(F)F)n3ncc(C(=O)O)c3n2)cc(OC)c1OC | 1.3 | / | /
Cc1ccc(C(=O)OCc2cn(-c3ccccc3)nn2)cc1 | -0.045 | 12 | /
Cc1ccc(SCCC(=O)OCC(=O)NCC2CCCCC2)cc1 | 3* | 11 | 0.077
O=C(COc1ccccc1Br)NC1CCCC1 | / | 12 | 0.069*
CCOc1ccc(/C(O)=C2/C(=O)C(=O)N(c3ncccn3)C2c2ccccc2)cc1 (stereo unspecified) | 0.31 | 8 | /
N#C/C(=C\c1cccc(Cl)c1)C(=O)c1ccccc1 | / | 27 | /
Cc1nc(SCC(=O)c2ccccc2)n[nH]1 | 0.87 | / | /
COc1ccc(N(CC(=O)Nc2ccc(C(N)=O)cc2)S(=O)(=O)c2ccc(C)c([N+](=O)[O-])c2)cc1 | 0.019 | 23 | /
Cc1ccc2c(n1)sc1c(N)ncnc12 | 4.6* | / | 0.092
COC(=O)[C@@]1(Cc2ccc(F)cc2)[C@H]2c3cc(C(=O)N(C)C)n(CCc4ccc(OC)c(Br)c4)c3C[C@H]2CN1C(=O)c1ccccc1 | -3.8* | 17 | 0.056*
COc1cccc2c(=O)c3ccccc3oc12 | -0.11 | 16 | /
COC(=O)CCC(=O)Nc1sc2c(c1C#N)CCCC2 | 5.9* | / | 0.089
Cc1ccc(S(=O)(=O)N2CCCC2C(=O)NC2CCCCC2)cc1 (stereo unspecified) | 0.26 | / | /
CCOc1nc(NC(=O)NC(=O)c2ccccc2)nc(-c2ccccc2)n1 | / | 21 | /
CCOc1ccc(CN2CCN(S(=O)(=O)c3ccc(NC(C)=O)cc3)CC2)cc1OC | 0.1 | / | /
Cc1nn(-c2ccccc2)c(C)c1/C=N/NC(=O)c1cnccn1 | -0.68 | 17 | /
CC(=O)c1cccc(N(C(=O)CS(=O)CC(=O)Nc2ccc(F)cc2)C(C(=O)NC2CCCCC2)c2ccc(C)o2)c1 (stereo unspecified) | / | 20 | /
C/C(=N\NC(=O)c1cccc([N+](=O)[O-])c1)c1cccc(NC(=O)C2CC2)c1 | / | 19 | /
CCCCCn1c(=O)c(Cc2ccccc2)c(O)c2ccccc21 | / | -4 | /
COc1ccc(N(CC(=O)NN=C2CCCCCCC2)S(=O)(=O)c2ccccc2)cc1Cl | -0.42 | / | /
CC(=O)N(C)Cc1ccc(C(=O)CCl)cc1 | -0.0052 | -8 | /
Cc1cc(N2CCN(C)CC2)ccc1NC(=O)c1c2c(nc3ccccc13)CCN(Cc1ccccc1)C2 | -1.1 | 7 | /
